Reference: ChEMBL document CHEMBL3868630, “Synthesis, anti-proliferative activity, SAR study, and preliminary in vivo toxicity study of substituted N,N'-bis(arylmethyl)benzimidazolium salts against a panel of non-small cell lung cancer cell lines” (Bioorg Med Chem, 2017)

How the values were obtained:
[1] = Cytotoxicity against human NCI-H460 cells assessed as decrease in cell viability after 72 hrs by MTT assay; assay type: functional, cell-based; conditions: NCI-H460, 72 h
Method in brief: (§1)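 Cells kept in RPMI 1640 with 10% FBS at 37 °C, 5% CO2, passaged every 2-3 days; seeded at 5,000-7,000 cells/well and left 24 h. Compounds dissolved in 1% DMSO, diluted in fresh medium to 1, 4, 16 and 32 µM, added in sextuplicate; 72 h exposure. MTT added for 3-4 h, medium removed, DMSO added for 15 min at 37 °C, OD read at 540 nm.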

[2] = Cytotoxicity against human NCI-H1975 cells assessed as decrease in cell viability after 72 hrs by MTT assay; assay type: functional, cell-based; conditions: NCI-H1975, 72 h; method in brief: as §1
[3] = Cytotoxicity against human HCC827 cells assessed as decrease in cell viability after 72 hrs by MTT assay; assay type: functional, cell-based; conditions: HCC827, 72 h; method in brief: as §1
[4] = Cytotoxicity against human A549 cells assessed as decrease in cell viability after 72 hrs by MTT assay; assay type: functional, cell-based; conditions: A549, 72 h; method in brief: as §1
[5] = Aqueous solubility of the compound; assay type: physicochemical
[6] = Growth inhibition of human A549 cells after 48 hrs by SRB assay; assay type: functional; conditions: A549, 48 h
[7] = Cytotoxicity against human NCI-H226 cells assessed as cell growth at 10 uM after 48 hrs by SRB assay relative to control; assay type: functional; conditions: NCI-H226, 48 h, read-out: Activity
[8] = Cytotoxicity against human HOP92 cells assessed as cell growth at 10 uM after 48 hrs by SRB assay relative to control; assay type: functional; conditions: HOP-92, 48 h, read-out: Activity
[9] = Cytotoxicity against human A549 cells assessed as cell growth at 10 uM after 48 hrs by SRB assay relative to control; assay type: functional; conditions: A549, 48 h, read-out: Activity
[10] = Cytotoxicity against human EKVX cells assessed as cell growth at 10 uM after 48 hrs by SRB assay relative to control; assay type: functional; conditions: read-out: Activity
[11] = Cytotoxicity against human HOP62 cells assessed as cell growth at 10 uM after 48 hrs by SRB assay relative to control; assay type: functional; conditions: HOP-62, 48 h, read-out: Activity
[12] = Cytotoxicity against human NCI-H23 cells assessed as cell growth at 10 uM after 48 hrs by SRB assay relative to control; assay type: functional; conditions: NCI-H23, 48 h, read-out: Activity
[13] = Cytotoxicity against human NCI-H322M cells assessed as cell growth at 10 uM after 48 hrs by SRB assay relative to control; assay type: functional; conditions: read-out: Activity
[14] = Cytotoxicity against human NCI-H460 cells assessed as cell growth at 10 uM after 48 hrs by SRB assay relative to control; assay type: functional; conditions: NCI-H460, 48 h, read-out: Activity
[15] = Growth inhibition of human EKVX cells after 48 hrs by SRB assay; assay type: functional
[16] = Growth inhibition of human HOP62 cells after 48 hrs by SRB assay; assay type: functional; conditions: HOP-62, 48 h; for CC50: read-out: LC50 (the source's name)
[17] = Growth inhibition of human HOP92 cells after 48 hrs by SRB assay; assay type: functional; conditions: HOP-92, 48 h
[18] = Growth inhibition of human NCI-H226 cells after 48 hrs by SRB assay; assay type: functional; conditions: NCI-H226, 48 h
[19] = Growth inhibition of human NCI-H23 cells after 48 hrs by SRB assay; assay type: functional; conditions: NCI-H23, 48 h
[20] = Growth inhibition of human NCI-H322M cells after 48 hrs by SRB assay; assay type: functional; conditions: for CC50: read-out: LC50 (the source's name)
[21] = Growth inhibition of human NCI-H460 cells after 48 hrs by SRB assay; assay type: functional; conditions: NCI-H460, 48 h
[22] = Growth inhibition of human NCI-H522 cells after 48 hrs by SRB assay; assay type: functional; conditions: NCI-H522, 48 h; for CC50: read-out: LC50 (the source's name)
[23] = Cytotoxicity against human NCI-H522 cells assessed as cell growth at 10 uM after 48 hrs by SRB assay relative to control; assay type: functional; conditions: NCI-H522, 48 h, read-out: Activity

| Structure (SMILES) | IC50 [1] | IC50 [2] | IC50 [3] | IC50 [4] | solubility [5] | GI50 [6] | TGI [6] | growth at 10 µM [7] | growth at 10 µM [8] | growth at 10 µM [9] | growth at 10 µM [10] | growth at 10 µM [11] | growth at 10 µM [12] | growth at 10 µM [13] | growth at 10 µM [14] | GI50 [15] | TGI [15] | GI50 [16] | TGI [16] | GI50 [17] | further results |
| --- | --- | --- | --- | --- | --- | --- | --- | --- | --- | --- | --- | --- | --- | --- | --- | --- | --- | --- | --- | --- | --- |
| COCCOCCOCc1n(Cc2ccc3ccccc3c2)c2cc(C)c(C)cc2[n+]1Cc1ccc2ccccc2c1.[Br-] | < 1 µM | < 1 µM | 2 µM | 2 µM | 1000 µg/mL |  |  |  |  |  |  |  |  |  |  |  |  |  |  |  |  |
| Cc1n(Cc2ccc3ccccc3c2)c2ccccc2[n+]1Cc1ccc2ccccc2c1.[Br-] | 3 µM | 2 µM | 4 µM | 4 µM | < 500 µg/mL | 1.76 µM | 3.4 µM | -9.12% | -68.2% | 8.96% | 9.57% | -62% | -29.5% | 9.37% | -73.9% | 1.78 µM | 4.08 µM | 1.69 µM | 3.24 µM | 0.0317 µM | LC50 [6]: 6.55 µM; LC50 [17]: 5.03 µM; TGI [17]: 2.06 µM; GI50 [18]: 1.44 µM; TGI [18]: 3.2 µM; TGI [19]: 2.76 µM; GI50 [20]: 1.56 µM; TGI [20]: 3 µM; CC50 [20]: 5.78 µM; GI50 [21]: 1.47 µM; TGI [21]: 3.02 µM; GI50 [22]: 0.036 µM; TGI [22]: 2.27 µM |
| O=C(OCc1ccc2ccccc2c1)c1ccc2c(c1)n(Cc1ccc3ccccc3c1)c[n+]2Cc1ccc2ccccc2c1.[Br-] | 4 µM | 4 µM | 7 µM | 7 µM | < 500 µg/mL |  |  |  |  |  |  |  |  |  |  |  |  |  |  |  |  |
| OCCCc1n(Cc2ccc3ccccc3n2)c2ccccc2[n+]1Cc1ccc2ccccc2c1.[Br-] | 4 µM | 3 µM | 11 µM | 12 µM | < 500 µg/mL |  |  |  |  |  |  |  |  |  |  |  |  |  |  |  |  |
| COC(=O)c1cc2c(cc1C(=O)OC)[n+](Cc1ccc3ccccc3c1)cn2Cc1ccc2ccccc2c1.[Br-] | 26 µM | 15 µM | 20 µM | 23 µM | < 500 µg/mL |  |  | 77.7% | 84.7% | 92.2% | 94.3% | 78.8% | 93.2% | 90.6% | 94.5% |  |  |  |  |  | growth at 10 µM [23]: 77.3% |
| COC(=O)c1ccc2c(c1)n(Cc1ccc3ccccc3c1)c[n+]2Cc1ccc2ccccc2c1.[Br-] | 9 µM | 7 µM | 12 µM | 16 µM | < 500 µg/mL |  |  | 61.3% | -10.7% | 75% | 71% | 63.8% | 34.6% | 57.2% | 28.6% |  |  |  |  |  | growth at 10 µM [23]: 26.3% |
| Cc1cc2c(cc1C)[n+](Cc1ccc3ccccc3n1)cn2Cc1ccc2ccccc2n1.[Cl-] | 2 µM | < 1 µM | 3 µM | 4 µM | 1400 µg/mL | 2.83 µM | 13 µM | 9.61% | -27.3% | 30.4% | 39.6% | 4.38% | 1.58% | 36% | 0.34% | 2.29 µM | 11.1 µM | 1.27 µM | 3.13 µM | 0.484 µM | LC50 [6]: 63.5 µM; LC50 [15]: 66 µM; CC50 [16]: 7.72 µM; LC50 [17]: 5.22 µM; TGI [17]: 2 µM; GI50 [18]: 1.59 µM; LC50 [18]: > 100 µM; TGI [18]: 4.01 µM; GI50 [19]: 0.736 µM; LC50 [19]: 29.6 µM; TGI [19]: 3.53 µM; GI50 [20]: 1.37 µM; TGI [20]: 8.62 µM; CC50 [20]: 30.5 µM; GI50 [21]: 0.63 µM; LC50 [21]: 6.2 µM; TGI [21]: 2.21 µM; GI50 [22]: 0.704 µM; TGI [22]: 2.47 µM; CC50 [22]: 6.89 µM |
| [Cl-].c1ccc2nc(Cn3c[n+](Cc4ccc5ccccc5n4)c4ccccc43)ccc2c1 | 4 µM | 3 µM | 6 µM | 10 µM | 2400 µg/mL | 11.6 µM | 25.9 µM | 37.1% | -8.16% | 54% | 74.7% | 53.8% | 32% | 78.1% | 32.4% | 5.7 µM | 23.7 µM | 2.97 µM | 13.7 µM | 0.93 µM | LC50 [6]: 58 µM; LC50 [15]: 72.1 µM; CC50 [16]: 41 µM; LC50 [17]: 25 µM; TGI [17]: 4.3 µM; GI50 [18]: 4.13 µM; LC50 [18]: 78.2 µM; TGI [18]: 20.4 µM; GI50 [19]: 1.47 µM; LC50 [19]: 49.4 µM; TGI [19]: 10.3 µM; GI50 [20]: 3.68 µM; TGI [20]: 17.1 µM; CC50 [20]: 43.5 µM; GI50 [21]: 2.8 µM; LC50 [21]: 41.8 µM; TGI [21]: 12.3 µM; GI50 [22]: 1.56 µM; TGI [22]: 9.72 µM; CC50 [22]: 44.7 µM |
| O=C(O)CCc1n(Cc2ccc3ccccc3c2)c2ccccc2[n+]1Cc1ccc2ccccc2c1.[Cl-] | > 30 µM | > 30 µM | > 30 µM | > 30 µM | < 500 µg/mL |  |  |  |  |  |  |  |  |  |  |  |  |  |  |  |  |
| O=C(O)c1cc2c(cc1C(=O)O)[n+](Cc1ccc3ccccc3c1)cn2Cc1ccc2ccccc2c1.[Cl-] | > 30 µM | > 30 µM | > 30 µM | > 30 µM | < 500 µg/mL |  |  |  |  |  |  |  |  |  |  |  |  |  |  |  |  |
| OCCCc1n(Cc2ccc3ccccc3c2)c2ccccc2[n+]1Cc1ccc2ccccc2c1.[Br-] | 4 µM | 4 µM | 6 µM | 10 µM | < 500 µg/mL | 6.97 µM | 31.4 µM | 48.5% | -24.3% | 68.4% | 47.6% | 37.5% | 19% | 49.9% | 18.4% | 3.68 µM | 19.4 µM | 2.32 µM | 11.6 µM | 0.566 µM | LC50 [6]: > 100 µM; LC50 [15]: 70.6 µM; CC50 [16]: 82.7 µM; LC50 [17]: 69.1 µM; TGI [17]: 3.1 µM; GI50 [18]: 2.23 µM; LC50 [18]: 99.6 µM; TGI [18]: 10.5 µM; GI50 [19]: 1.65 µM; LC50 [19]: 56.8 µM; TGI [19]: 8.17 µM; GI50 [20]: 2.15 µM; TGI [20]: 9.1 µM; CC50 [20]: 31.7 µM; GI50 [21]: 2.43 µM; LC50 [21]: 80.3 µM; TGI [21]: 9.57 µM; GI50 [22]: 1.05 µM; TGI [22]: 3.95 µM; CC50 [22]: 84.4 µM |
| Cc1cc2c(cc1C)[n+](Cc1ccc3ccccc3c1)cn2Cc1ccc2ccccc2c1.[Br-] | 2 µM | 2 µM | 2 µM | 3 µM | < 500 µg/mL | 1.42 µM | 2.95 µM | -25.5% | -80.8% | -71.3% | -64.3% | -73% | -71.8% | -8.28% | -76.8% | 1.37 µM | 2.88 µM | 1.03 µM | 2.47 µM | 0.587 µM | TGI [17]: 2.53 µM; GI50 [18]: 1.39 µM; TGI [18]: 3.42 µM; GI50 [19]: 0.872 µM; TGI [19]: 2.28 µM; GI50 [20]: 1.14 µM; TGI [20]: 2.42 µM; GI50 [21]: 0.662 µM; GI50 [22]: 1.25 µM; TGI [22]: 2.99 µM |
| COC(=O)Cc1n(Cc2ccc3ccccc3c2)c2ccccc2[n+]1Cc1ccc2ccccc2c1.[Br-] | 7 µM | 6 µM | 8 µM | 8 µM | < 500 µg/mL |  |  |  |  |  |  |  |  |  |  |  |  |  |  |  |  |
| COc1ccc2c(c1)n(Cc1ccc3ccccc3c1)c[n+]2Cc1ccc2ccccc2c1.[Br-] | 4 µM | 2 µM | 4 µM | 6 µM | < 500 µg/mL |  |  |  |  |  |  |  |  |  |  |  |  |  |  |  |  |
| Cl.O=C(O)c1ccc2c(c1)n(Cc1ccc3ccccc3c1)c[n+]2Cc1ccc2ccccc2c1.[Br-] | 16 µM | 23 µM | > 30 µM | 12 µM | < 500 µg/mL |  |  |  |  |  |  |  |  |  |  |  |  |  |  |  |  |
